The target of test [1] is T1, DNA topoisomerase 1 (Homo sapiens) (UniProt P11387).
T1 sequence (whole entry): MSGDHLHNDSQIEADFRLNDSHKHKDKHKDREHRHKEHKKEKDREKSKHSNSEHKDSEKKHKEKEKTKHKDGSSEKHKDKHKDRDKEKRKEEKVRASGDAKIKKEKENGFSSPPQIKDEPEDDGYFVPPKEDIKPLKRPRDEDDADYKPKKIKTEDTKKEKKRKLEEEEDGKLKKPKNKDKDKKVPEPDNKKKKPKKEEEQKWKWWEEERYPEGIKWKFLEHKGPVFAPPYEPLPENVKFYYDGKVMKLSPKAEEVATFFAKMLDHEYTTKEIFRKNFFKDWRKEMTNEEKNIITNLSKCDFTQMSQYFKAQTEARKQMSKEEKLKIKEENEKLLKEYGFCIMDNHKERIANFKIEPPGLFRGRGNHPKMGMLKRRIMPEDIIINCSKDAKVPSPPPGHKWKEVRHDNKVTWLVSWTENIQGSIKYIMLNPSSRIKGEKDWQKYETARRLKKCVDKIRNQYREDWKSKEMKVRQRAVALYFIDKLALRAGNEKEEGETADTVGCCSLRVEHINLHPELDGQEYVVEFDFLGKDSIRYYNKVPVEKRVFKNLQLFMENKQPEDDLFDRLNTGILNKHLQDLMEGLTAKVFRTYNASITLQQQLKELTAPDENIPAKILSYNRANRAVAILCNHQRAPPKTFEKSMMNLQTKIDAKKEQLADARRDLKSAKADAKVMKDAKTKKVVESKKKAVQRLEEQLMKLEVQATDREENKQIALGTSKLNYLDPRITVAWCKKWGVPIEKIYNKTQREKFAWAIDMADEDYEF
The test is described as follows: Activity to produce DNA topoisomerase I-mediated DNA cleavage at concentration up to 10 uM; +, indicates weak activity. A digest of the protocol:
(§1)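 Human recombinant top1, purified from baculovirus, was incubated for 30 min at 22 °C with the drug at up to 10 μM. The substrate was a 161 bp PvuII/HindIII fragment of pBluescript SK(-), 3'-end-labeled at the HindIII site by Klenow fill-in with [α-32P]dGTP, about 50 000 dpm per reaction. Reactions were stopped with SDS (0.5% final) and run on denaturing 16% polyacrylamide/7 M urea gels. Cleavage was scored semiquantitatively.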

A further test relates to SN12C. Kind of test: Cytotoxic concentration against human renal SN12C cell line growth inhibition. The test is classed as functional.
The test system of another test is MDA-MB-435. Kind of test: Cytotoxic concentration against human breast MDA-MB-435 cell line growth inhibition. The test is classed as functional.
A further test has as its system Cancer cell lines. The test is described as follows: Mean graph midpoint for growth inhibition of all human cancer cell lines. The test is classed as functional.
Another test concerns SF-539. The test is described as follows: Cytotoxic concentration against human CNS SF-539 cell line growth inhibition. The test is classed as functional.
For a further test, the system named is DU-145. The test is described as follows: Cytotoxic concentration against human prostate DU-145 cell line growth inhibition. The test is classed as functional.
The test system of the next test is HOP-62. Kind of test: Cytotoxic concentration against human lung HOP-62 cell line growth inhibition. The test is classed as functional.
The test system of a further test is HCT-116. Kind of test: Cytotoxic concentration against human colon HCT116 cell line growth inhibition. The test is classed as functional.
The test system of a further test is OVCAR-3. The test is described as follows: Cytotoxic concentration against human ovarian OVCAR-3 cell line growth inhibition. The test is classed as functional.
Another test has as its system UACC-62. The test is described as follows: Cytotoxic concentration against human melanoma UACC-62 cell line growth inhibition. The test is classed as functional.
Test [2] addresses T1, DNA topoisomerase 1 (Homo sapiens). Kind of test: Activity to produce DNA topoisomerase I-mediated DNA cleavage at concentration up to 10 uM. Put shortly: as §1
The target is the same in test [3]. Kind of test: Activity to produce DNA topoisomerase I-mediated DNA cleavage at concentration up to 10 uM; +++, greater activity than the parent compound 2. Put shortly:
as §1

The structures appear in SMILES notation.

As to `COc1cc2c3c(n(C)c(=O)c2cc1OC)-c1cc2c(cc1/C3=C\CCCCl)OCO2`, the Activity result in [1] was “Weak activity”. Also, the 50% growth inhibitory concentration (GI50) in the test with SN12C and in the test on MDA-MB-435 was above 100 µM each time.
`COc1cc2c3c(n(C)c(=O)c2cc1OC)-c1cc2c(cc1/C3=C/CCCCCBr)OCO2`: in the test with Cancer cell lines, the MGM was determined as 7.8 µM.
Turning to `COc1cc2cc3n(c(=O)c2cc1OC)Cc1cc2ccccc2nc1-3` [DIMETHOXYAROMATHECIN], the concentration for 50% growth inhibition (GI50) was above 100 µM in the test on SF-539; above 100 µM in the test on DU-145; above 100 µM in the test with HOP-62; 57.3 µM in the test with HCT-116; above 100 µM with OVCAR-3; above 100 µM in the test on SN12C. Moreover, the concentration for 50% growth inhibition (GI50) in the test on UACC-62 and with MDA-MB-435 was above 100 µM throughout. Besides, in test [1], the Activity result was “indicates weak activity”.
On to `COc1cc2c3c(n(C)c(=O)c2cc1OC)-c1cc2c(cc1C3=O)OCO2`, for which the GI50 with SF-539 was 41 µM; in the test with DU-145 it was 37 µM; in the test with HOP-62 it was 1.3 µM; in the test on HCT-116 it was 35 µM; with SN12C, 68 µM; in the test with UACC-62, 4.2 µM. In the test with MDA-MB-435, this molecule yielded a GI50 of 96 µM. In the test on Cancer cell lines, the MGM is 20 µM.
In test [2], `COc1cc2c3c(n(C)c(=O)c2cc1OC)-c1cc2c(cc1/C3=C\CCCBr)OCO2` yielded an Activity of 0. For the same molecule, the GI50 was 30 µM in the test with SF-539; 67.8 µM in the test on DU-145; 19.4 µM with HOP-62; 37.8 µM in the test on HCT-116; 58.1 µM with OVCAR-3; above 100 µM in the test on SN12C. Moreover, the GI50 with UACC-62 is 11.4 µM; with MDA-MB-435, above 100 µM.
For the molecule `O=c1c2ccccc2cc2n1Cc1cc3ccccc3nc1-2` [ROSETTACIN], the GI50 was 66.7 µM in the test with SF-539; above 100 µM in the test with DU-145; 68.2 µM in the test on HOP-62; 32.7 µM with HCT-116; 39.8 µM in the test with OVCAR-3; above 100 µM in the test on SN12C. Moreover, the 50% growth inhibitory concentration (GI50) in the test with UACC-62 amounted to 97.2 µM; in the test with MDA-MB-435, 41.8 µM.
`COc1cc2c3c(n(C)c(=O)c2cc1OC)-c1cc2c(cc1/C3=C/CCCI)OCO2` had an Activity in test [2] of 0. The GI50 in the test on SF-539 amounted to 4.3 µM; with DU-145, 28.7 µM; with HOP-62 it was 27.6 µM; with HCT-116, 0.56 µM; in the test with OVCAR-3 it was 22.8 µM; in the test on SN12C, 8.8 µM. For the same molecule, the GI50 in the test on UACC-62 was determined as 3.5 µM; in the test on MDA-MB-435 it was 5.2 µM.
Regarding `COc1cc2c3c(n(C)c(=O)c2cc1OC)-c1cc2c(cc1/C3=C/CCN)OCO2`, the GI50 in the test with SF-539 was 0.42 µM; in the test on DU-145 it was 0.37 µM; with HOP-62 it was 0.071 µM; with HCT-116, 0.028 µM; in the test with OVCAR-3, 0.56 µM; in the test with SN12C it was 0.58 µM. Moreover, the GI50 with UACC-62 was found to be 0.2 µM; with MDA-MB-435, 1.8 µM. In the test with Cancer cell lines, the MGM stood at 0.34 µM. The Activity result in [3] is recorded as “greater activity than compound 2”.
Take `COc1cc2c3c(n(C)c(=O)c2cc1OC)-c1cc2c(cc1/C3=C\CCCCBr)OCO2`: the GI50 in the test with OVCAR-3, with SN12C, in the test with UACC-62 and in the test with MDA-MB-435 was above 100 µM each time.

For orientation: GI50 means the concentration at which growth is held to half of that of the control. A higher GI50 goes with lower sensitivity of the cells.

The values above are taken from ChEMBL document CHEMBL1145853, “Design, synthesis, and biological evaluation of cytotoxic 11-alkenylindenoisoquinoline topoisomerase I inhibitors and indenoisoquinoline-camptothecin hybrids” (2003).
